The record followed here is ChEMBL document CHEMBL3124823, “1,2,3-Triazole-containing derivatives of rupestonic acid: click-chemical synthesis and antiviral activities against influenza viruses” (Eur J Med Chem, 2014).

Converted amounts (≈) assume the structure as drawn.

The nature of series [1]: Selectivity index, ratio of TC50 for MDCK cells to IC50 for Influenza B virus jifang/13/97. In kind it is toxicity, cell-based. The note with it: dog, read-out: Selectivity Index. In outline:
(§1)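 Selectivity index = TC50 (MDCK, 48 h visual cytotoxicity) / IC50 from the 40 h CPE-inhibition assay for the given strain.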

Series [2] has as its system Influenza B virus. Kind of series: Antiviral activity against Influenza B virus jifang/13/97 infected in MDCK cells assessed as inhibition of virus-induced cytopathicity after 40 hrs. The note with it: jifang/13/97, MDCK. In kind it is functional, organism-based. The gist of the method: (§2)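 CPE reduction in MDCK cells: cells grown 24 h at 37 °C, 5% CO2, then infected and held 2 h at 37 °C before the inoculum was removed. Threefold serial drug dilutions (8 levels from 20 mg/mL DMSO stocks) were added and incubated 40 h at 37 °C. CPE inhibition was scored against cell and virus controls to give IC50. Ribavirin and oseltamivir were the controls.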
Background: Cytopathic effects are the visible damage that an infection or toxin causes in cultured cells.

Series [3] relates to Influenza A virus. Description: Antiviral activity against Influenza A virus A/hanfang/359/95(H3N2) infected in MDCK cells assessed as inhibition of virus-induced cytopathicity after 40 hrs. Format: functional, organism-based. In outline:
as §2

Series [4] concerns Influenza A virus. Description: Antiviral activity against Influenza A virus (A/FM/1/1947(H1N1)) infected in MDCK cells assessed as inhibition of virus-induced cytopathicity after 40 hrs. In kind it is functional, organism-based. Particulars: A/Fort Monmouth/1/1947(H1N1). In outline: as §2
A short description of series [5]: Cytotoxicity against MDCK cells after 48 hrs. The note with it: dog, read-out: TC50. In kind it is cell-based, Canis lupus familiaris. The gist of the method:
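MDCK cells seeded at 25000 per well and cultured 24 h at 37 °C, 5% CO2. Threefold dilutions were added to the monolayer and culture continued 48 h. Cytopathic changes were recorded by observation, and TC50 was calculated by the Reed & Muench method.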

Series [6] can be described thus: Selectivity index, ratio of TC50 for MDCK cells to IC50 for Influenza A virus (A/Tianjinjinnan/15/2009/H1N1). In kind it is toxicity, cell-based. Particulars: dog, read-out: Selectivity Index. In outline: as §1
Series [7] in a line: Selectivity index, ratio of TC50 for MDCK cells to IC50 for Influenza A virus (A/FM/1/1947(H1N1)). In kind it is toxicity, cell-based. The note with it: dog, read-out: Selectivity Index. In outline:
as §1

The test system of series [8] is Influenza B virus. Kind of series: Ratio of ribavirin IC50 to compound IC50 for Influenza B virus jifang/13/97 infected in MDCK cells. In kind it is functional.
Series [9] in a line: Selectivity index, ratio of TC50 for MDCK cells to IC50 for Influenza A virus A/hanfang/359/95(H3N2). Format: toxicity, cell-based. Particulars: dog, read-out: Selectivity Index. In outline: as §1

As for `C=C(C(=O)OCc1cn(Cc2ccccc2)nn1)[C@@H]1CC[C@H](C)[C@@H]2CC(=O)C(C)=C2C1`, the selectivity ratio in series [1] is at least 3.9. In addition, the values for the concentration for half-maximal inhibition (IC50) with Influenza B virus [2], with Influenza A virus [3] and in the series on Influenza A virus [4] were at least 7.41 µg/mL, above 7.41 µg/mL and above 7.41 µg/mL, respectively. Also, the CC50 at 48 h in series [5] was 28.6 µg/mL (≈ 68.2 µM).
On to `C=C(C(=O)OCc1cn(Cc2cccc(F)c2)nn1)[C@@H]1CC[C@H](C)[C@@H]2CC(=O)C(C)=C2C1`, for which the selectivity ratio in series [1] is at least 4.3. The figures for the IC50 in the series with Influenza B virus [2], in the series on Influenza A virus [3] and with Influenza A virus [4] were at least 22.2 µg/mL, above 22.2 µg/mL and above 22.2 µg/mL, respectively. Further, the CC50 at 48 h in [5] worked out at 96.2 µg/mL (≈ 220 µM).
As to `C=C(C(=O)OCc1cn(Cc2cccc(Cl)c2)nn1)[C@@H]1CC[C@H](C)[C@@H]2CC(=O)C(C)=C2C1`, the selectivity ratio in series [1] is 2.1. The figures for the 50% inhibitory concentration (IC50) in the series with Influenza B virus [2], in the series on Influenza A virus [3] and with Influenza A virus [4] were 66.7 µg/mL (≈ 147 µM), above 66.7 µg/mL and at least 66.7 µg/mL, respectively. The CC50 at 48 h in series [5] came out at 139 µg/mL (≈ 305 µM).
`C=C(C(=O)OCc1cn(Cc2ccc(OC)cc2)nn1)[C@@H]1CC[C@H](C)[C@@H]2CC(=O)C(C)=C2C1`: the results for the selectivity ratio in [1], in series [6] and in series [7] were at least 2.1, 2.08 and 2.68, respectively. The half-maximal inhibitory concentration (IC50) (in general, the concentration that gives 50% inhibition) with Influenza B virus [2] is at least 22.2 µg/mL; with Influenza A virus [3], above 22.2 µg/mL; in the series with Influenza A virus [4], 19.7 µg/mL (≈ 43.9 µM). In series [5], the CC50 at 48 h was found to be 46.2 µg/mL (≈ 103 µM).
As for `C=C(C(=O)NCc1cn(Cc2ccc(Cl)cc2)nn1)[C@@H]1CC[C@H](C)[C@@H]2CC(=O)C(C)=C2C1`, the “Ratio IC50” value in the series on Influenza B virus [8] is above 4. The selectivity ratio in [1] stood at 8.55. The half-maximal inhibitory concentration (IC50) with Influenza B virus [2] is 2.09 µg/mL (≈ 4.61 µM); in the series on Influenza A virus [3], above 2.47 µg/mL; in the series on Influenza A virus [4], above 2.47 µg/mL. Also, the CC50 at 48 h in series [5] came to 17.2 µg/mL (≈ 38.1 µM).
Take `C=C(C(=O)OCc1cn(Cc2ccc(C)cc2)nn1)[C@@H]1CC[C@H](C)[C@@H]2CC(=O)C(C)=C2C1`: the selectivity ratio in [1] is at least 4.32. Moreover, the IC50 in the series with Influenza B virus [2] is at least 22.2 µg/mL; with Influenza A virus [3] it was above 22.2 µg/mL; in the series on Influenza A virus [4], above 22.2 µg/mL. The CC50 at 48 h in series [5] turned out to be 96.2 µg/mL (≈ 222 µM).
As to `C=C(C(=O)NCc1cn(Cc2ccc(OC)cc2)nn1)[C@@H]1CC[C@H](C)[C@@H]2CC(=O)C(C)=C2C1`, the results for the selectivity ratio in [1] and in series [7] were 8.25 and 10.5, respectively. Besides, the IC50 was 11.8 µg/mL (≈ 26.2 µM) with Influenza B virus [2], above 22.2 µg/mL in the series with Influenza A virus [3] and 14 µg/mL (≈ 31.2 µM) in the series with Influenza A virus [4]. For the same compound, the CC50 at 48 h in [5] was 96.2 µg/mL (≈ 214 µM).
On to `C=C(C(=O)NCc1cn(Cc2cccc(OC)c2)nn1)[C@@H]1CC[C@H](C)[C@@H]2CC(=O)C(C)=C2C1`, for which the selectivity ratio came out at 3.45 in series [1] and 5.2 in series [7]. Besides, the half-inhibitory concentration (IC50) is 19.7 µg/mL (≈ 44 µM) with Influenza B virus [2], above 22.2 µg/mL in the series on Influenza A virus [3] and 12.8 µg/mL (≈ 28.6 µM) in the series on Influenza A virus [4]. The CC50 at 48 h in [5] worked out at 66.7 µg/mL (≈ 149 µM).
For the compound `C=C(C(=O)OCc1cn(Cc2ccccc2Cl)nn1)[C@@H]1CC[C@H](C)[C@@H]2CC(=O)C(C)=C2C1`, the selectivity ratio worked out at 10.4 in series [1], 3.31 in [9] and 1.98 in [6]. The 50% inhibitory concentration (IC50) in the series with Influenza B virus [2] is 14.8 µg/mL (≈ 32.6 µM); in the series with Influenza A virus [3], 40.2 µg/mL (≈ 88.5 µM); with Influenza A virus [4] it was above 66.7 µg/mL. The CC50 at 48 h in series [5] stood at 115 µg/mL (≈ 254 µM).
Consider `C=C(C(=O)NCc1cn(Cc2ccccc2)nn1)[C@@H]1CC[C@H](C)[C@@H]2CC(=O)C(C)=C2C1`, for which the selectivity ratio in series [1] was found to be 12.2; in series [7] it was 5.58. In addition, the IC50 is 11.3 µg/mL (≈ 27 µM) in the series on Influenza B virus [2], above 22.2 µg/mL in the series with Influenza A virus [3] and 17.2 µg/mL (≈ 41.2 µM) in the series on Influenza A virus [4]. For the same compound, the CC50 at 48 h in series [5] came out at 96.2 µg/mL (≈ 230 µM).
As for `C=C(C(=O)OCc1cn(Cc2ccc(F)cc2)nn1)[C@@H]1CC[C@H](C)[C@@H]2CC(=O)C(C)=C2C1`, the selectivity ratio in series [1] was 9.1. Besides, the half-maximal inhibitory concentration (IC50) is 8.98 µg/mL (≈ 20.5 µM) with Influenza B virus [2], above 22.2 µg/mL in the series with Influenza A virus [3] and above 22.2 µg/mL in the series with Influenza A virus [4]. Besides, in [5], the CC50 at 48 h came out at 66.7 µg/mL (≈ 152 µM).
`C=C(C(=O)NCc1cn(Cc2ccccc2C)nn1)[C@@H]1CC[C@H](C)[C@@H]2CC(=O)C(C)=C2C1`: the selectivity ratio in series [1] amounted to 4.55. In addition, the concentration for half-maximal inhibition (IC50) in the series on Influenza B virus [2] was 15 µg/mL (≈ 34.7 µM); in the series with Influenza A virus [3], above 22.2 µg/mL; in the series on Influenza A virus [4], above 22.2 µg/mL. Besides, in [5], the CC50 at 48 h came out at 66.7 µg/mL (≈ 154 µM).
As to `C=C(C(=O)NCc1cn(Cc2ccc(C)cc2)nn1)[C@@H]1CC[C@H](C)[C@@H]2CC(=O)C(C)=C2C1`, the selectivity ratio in [1] was found to be 8.25; in series [7] it was 5.91. In addition, the IC50 in the series with Influenza B virus [2] was 11.8 µg/mL (≈ 27.2 µM); in the series on Influenza A virus [3] it was above 22.2 µg/mL; in the series with Influenza A virus [4], 17.5 µg/mL (≈ 40.5 µM). Moreover, the CC50 at 48 h in series [5] turned out to be 96.2 µg/mL (≈ 222 µM).
